Data set [1] relates to HepG2. In words: Induction of apoptosis in human HepG2 cells assessed as apoptotic cells at IC50 after 24 hrs by annexin V-FITC/propidium iodide staining based Flow cytometric analysis (reference value: 2.68%). The format is functional.
The target of data set [2] is T1, MAP/microtubule affinity-regulating kinase 4 (Homo sapiens) (UniProt Q96L34).
T1 sequence (whole entry): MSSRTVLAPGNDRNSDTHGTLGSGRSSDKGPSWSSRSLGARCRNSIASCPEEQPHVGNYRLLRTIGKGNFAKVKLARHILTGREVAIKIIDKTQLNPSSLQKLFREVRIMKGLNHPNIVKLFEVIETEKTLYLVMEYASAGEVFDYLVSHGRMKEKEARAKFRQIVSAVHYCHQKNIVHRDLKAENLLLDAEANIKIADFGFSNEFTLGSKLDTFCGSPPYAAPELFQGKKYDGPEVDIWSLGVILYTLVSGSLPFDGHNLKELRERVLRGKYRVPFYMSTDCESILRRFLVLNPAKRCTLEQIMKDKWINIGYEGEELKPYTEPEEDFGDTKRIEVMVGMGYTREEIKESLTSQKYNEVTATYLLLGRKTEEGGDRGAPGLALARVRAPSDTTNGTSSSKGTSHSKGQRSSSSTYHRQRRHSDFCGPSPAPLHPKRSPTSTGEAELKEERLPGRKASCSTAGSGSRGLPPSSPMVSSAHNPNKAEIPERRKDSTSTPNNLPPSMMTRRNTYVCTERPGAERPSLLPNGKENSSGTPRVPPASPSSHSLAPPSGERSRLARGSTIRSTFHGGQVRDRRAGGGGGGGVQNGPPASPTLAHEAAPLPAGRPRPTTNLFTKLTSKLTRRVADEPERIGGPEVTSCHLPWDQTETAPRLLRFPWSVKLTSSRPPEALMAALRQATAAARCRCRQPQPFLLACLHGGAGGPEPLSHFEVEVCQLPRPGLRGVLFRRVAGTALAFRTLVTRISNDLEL
In words: Inhibition of recombinant human MARK4 at 10 uM incubated for 2 hrs by [gamma32P]ATP assay. The method, boiled down:
(§1)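 Recombinant human MARK4 was incubated 2 h at 37 °C with 1 mM cold ATP plus [γ-32P]ATP (222 TBq mmol−1), with or without compound. Released 32Pi was separated from ATP by TLC, and spots were quantified as % ATP hydrolysis relative to a 100 nM enzyme positive control. Screening was at a single 10 μM; dose-response used 0.5−10 μM.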

Data set [3] relates to MCF7. In words: Induction of cell cycle arrest in human MCF7 cells assessed as accumulation at G0/G1 phase at IC50 after 24 hrs by propidium iodide staining based Flow cytometric analysis (reference value: 65%). The format is functional. (In general: In flow cytometry, cells or beads pass a laser one at a time.)
Data set [4] relates to HepG2. In words: Induction of cell cycle arrest in human HepG2 cells assessed as accumulation at S phase at IC50 after 24 hrs by propidium iodide staining based Flow cytometric analysis (reference value: 15%). It is filed as functional.
Another data set relates to HEK293. Description: Cytotoxicity against human HEK293 cells assessed as reduction in cell viability upto 50 uM after 48 hrs by MTT assay. It is filed as cell-based. The settings on record: hek293, 48 h. The method, boiled down:
(§2)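 Cells plated at 9000−10 000 cells/well, grown 24 h, then exposed to 0−50 μM compound for 48 h at 37 °C in 5% CO2, followed by a standard MTT read-out. HEK-293, MCF-7 and HepG2 were kept in DMEM with 10% heat-inactivated FBS and 1% penicillin−streptomycin. Viability is expressed as % of control, mean ± SD, n = 3. Paclitaxel served as positive control.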
For orientation: Tetrazolium assays rely on reduction of a dye to a coloured formazan, in cell work by metabolically active cells.

In data set [5] the test system is MCF7. Description: Induction of cell cycle arrest in human MCF7 cells assessed as accumulation at S phase at IC50 after 24 hrs by propidium iodide staining based Flow cytometric analysis (reference value: 20%). It is filed as functional.
Data set [6] concerns HepG2. In words: Induction of cell cycle arrest in human HepG2 cells assessed as accumulation at S phase at IC50 after 24 hrs by propidium iodide staining based Flow cytometric analysis (reference value: 25%). The format is functional.
For data set [7], the system named is MCF7. In words: Antiproliferative activity against human MCF7 cells assessed as reduction in cell viability after 48 hrs by MTT assay. The settings on record: MCF7, 48 h. It is filed as functional, cell-based. The method, boiled down: as §2
Data set [8] deals with HepG2. In words: Induction of apoptosis in human HepG2 cells assessed as viable cells at IC50 after 24 hrs by annexin V-FITC/propidium iodide staining based Flow cytometric analysis (reference value: 97.32%). It is filed as functional.
The subject of data set [9] is HepG2. In words: Antiproliferative activity against human HepG2 cells assessed as reduction in cell viability after 48 hrs by MTT assay. It is filed as functional, cell-based. The settings on record: HepG2, 48 h. The method, boiled down:
as §2

Data set [10] concerns the target T1, MAP/microtubule affinity-regulating kinase 4 (Homo sapiens). Description: Inhibition of MARK4 in human SH-SY5Y cells assessed as reduction in tau phosphorylation at IC50 after 24 hrs by flow cytometric analysis. It is filed as cell-based. The method, boiled down: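 SH-SY5Y cells were grown in 1:1 EMEM/F12 with 10% FBS and incubated with IC50 compound. After 24 h, about 1 × 10^6 cells were collected, fixed, and stained with anti-tau primary antibody for 2−3 h at 25 °C. Phospho-tau signal was read by flow cytometry against untreated cells.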

For data set [11], the target named is T2, MAP/microtubule affinity-regulating kinase 4 (Homo sapiens, UniProt Q96L34).
T2 sequence (Q96L34 whole entry): T1 sequence (whole entry)
Description: (§3) Inhibition of recombinant human MARK4 incubated for 2 hrs by [gamma32P]ATP assay. The method, boiled down: as §1

In data set [12] the target is T1, MAP/microtubule affinity-regulating kinase 4 (Homo sapiens). Described as §3. The method, boiled down:
as §1

The target is the same in data set [13]. In words: Binding affinity to recombinant human MARK 4 by fluorescence based Stem-Volme plot analysis. The method, boiled down:
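Intrinsic fluorescence of recombinant MARK4 (10 μM) was titrated with increasing ligand, using excitation at 280 nm and emission recorded from 300−400 nm. Quenching was fitted to a modified Stern−Volmer equation, log(Fo−F)/F = log Ka + n log[L]. Ka came from the intercept and n from the slope. Three independent triplicate titrations were averaged.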

Data set [14] shares this target. Description: Inhibition of MARK4 in human MCF7 cells assessed as reduction in ROS level at IC50 after 5 to 6 hrs by DCFDA staining using spectroflourimetric analysis. The format is cell-based.
For data set [15], the system named is MCF7. Description: Inhibition of cell migration in human MCF7 cells at IC50 after 48 hrs by phase contrast inverted microscopic based wound healing assay. The format is functional.
In data set [16] the test system is HepG2. Description: Induction of cell cycle arrest in human HepG2 cells assessed as accumulation at G0/G1 phase at IC50 after 24 hrs by propidium iodide staining based Flow cytometric analysis (reference value: 60%). The format is functional.
Data set [17] has as its system MCF7. Description: Induction of cell cycle arrest in human MCF7 cells assessed as accumulation at G2 phase at IC50 after 24 hrs by propidium iodide staining based Flow cytometric analysis (reference value: 15%). It is filed as functional.
Data set [18] has as its target T1, MAP/microtubule affinity-regulating kinase 4 (Homo sapiens). In words: Inhibition of MARK4 in human HepG2 cells assessed as reduction in ROS level at IC50 after 5 to 6 hrs by DCFDA staining using spectroflourimetric analysis. It is filed as cell-based.
In data set [19] the test system is MCF7. In words: Induction of apoptosis in human MCF7 cells assessed as viable cells at IC50 after 24 hrs by annexin V-FITC/propidium iodide staining based Flow cytometric analysis (reference value: 99.99%). The format is functional.
In data set [20] the test system is MCF7. In words: Induction of apoptosis in human MCF7 cells assessed as apoptotic cells at IC50 after 24 hrs by annexin V-FITC/propidium iodide staining based Flow cytometric analysis (reference value: 0.01%). The format is functional.

For orientation: IC50 means the concentration needed to halve the response being measured.

SMILES strings stand for the structures. The source made the active and inactive calls. The calls are words filed in the database; no cut-off is given here.

For `COc1c(O)cc2oc3cc(O)c(CC=C(C)C)c(O)c3c(=O)c2c1CC=C(C)C` [MANGOSTIN], the Activity is on record as 19.7% in the data set on HepG2 [1]; 83% in the data set with MCF7 [3]; 10% in the data set on HepG2 [4]; “Non-Toxic” in the data set with HEK293; 10% in the data set on MCF7 [5]; 15% in the data set with HepG2 [6]. The Activity is reported as 80.3% in the data set on HepG2 [8]; 75% with HepG2 [16]; 7% in the data set on MCF7 [17]; 74.1% with MCF7 [19]; 25.9% in the data set on MCF7 [20]. In addition, the inhibition entry (in data set [2]; in data set [10]; in data set [14]; in the data set on MCF7 [15]; in data set [18]) was “Active” in each case. Also, the IC50 amounted to 9.95 µM in the data set on MCF7 [7], 18.6 µM in the data set on HepG2 [9] and 1.77 µM in [11]. In data set [12], the inhibition entry is “Dose-dependent effect”. For the same compound, the Ka in data set [13] came out at 5.2 ×10⁷ /M.
As for `O=c1oc2c(O)c(O)cc3c(=O)oc4c(O)c(O)cc1c4c23`, the inhibition entry in data set [2] was “Active”.

For the origin of these results see ChEMBL document CHEMBL4334459, “Identification of α-Mangostin as a Potential Inhibitor of Microtubule Affinity Regulating Kinase 4” (J Nat Prod, 2019).
